Myeloid diff MLP = induction of myeloid progenitor differentiation, primary screen, cell-based, flow cytometry, MLPCN library; ER-HoxA9 myeloid progenitors, lysozyme-GFP differentiation; calls only at 10 µM; 360,000 compounds, 1% hits;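 active means normalized GFP-positive differentiation at or above the plate's own cutoff, the solvent-only control mean plus 3 SD; inconclusive means no clear call, values can overlap the other calls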;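 further: cells exposed to compound for four days before flow analysis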
Vif imaging = HIV Vif self-association inhibitors, primary screen, imaging, HEK293T, single point; inhibition, % at 7.49 µM; AID 602346, 2012; HEK293T cells, Vif self-association by quenched fluorescence, 24 h; 340,000 compounds, 0.35% hits; in the data active means inhibition above about 50%, passing the limit was not always enough; inconclusive means no clear call, values can overlap the other calls; inactive means below about 31%
T cell modulator = modulators of CD8 T cell-vesicle binding, primary screen, mouse 2C CD8+ T cells, flow cytometry; 2C CD8+ T cell-vesicle binding; hits give low values; response (vesicle binding), % at 7 µM; 330,000 compounds, 0.068% hits;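 active means response, share of CD8 T cells binding vesicles, and their 90th percentile fluorescence all below set limits, cut at about 80% in these data, passing the limit was not always enough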;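 further: values below 100% mean blocked vesicle binding to the CD8+ T cells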
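Material: 2C TCR transgenic mouse naive CD8+ T cells, MACS-purified. Also added: QL9-charged Drosophila Ld/ICAM-1/B7-1 vesicles. Timing: binding 1.5 h at 37 °C. Measured by: high-throughput flow cytometry with anti-B7-1 and anti-CD8 staining. Read-out: percent CD8+ FL2 mean versus row control. Controls: Unloaded micro-vesicles (low), QL9 vesicles with 0.7% DMSO (high).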
Casp6 inh = human caspase-6 inhibitors, primary screen, biochemical, VEID-R110 fluorescence, single point, set 2; P55212; purified caspase-6, Z-VEID-R110 cleavage fluorescence; inhibition, % at 12.5 µM; 350,000 compounds, 0.53% hits; AID 686996, 2013;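 active means mean inhibition across replicates at least about 35%, with every replicate also reaching that limit, limit read from the data; inconclusive means only one of the two criteria met; inactive means neither criterion met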;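 further: 0% = median of neutral control wells and 100% = no fluorescence left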
Target sequence (P55212 24-179 limits assumed): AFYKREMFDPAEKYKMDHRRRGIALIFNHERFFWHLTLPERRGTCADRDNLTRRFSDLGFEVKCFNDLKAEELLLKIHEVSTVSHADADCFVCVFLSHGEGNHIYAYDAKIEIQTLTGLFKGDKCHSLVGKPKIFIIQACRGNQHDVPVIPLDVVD
Target sequence (P55212 194-293 limits assumed): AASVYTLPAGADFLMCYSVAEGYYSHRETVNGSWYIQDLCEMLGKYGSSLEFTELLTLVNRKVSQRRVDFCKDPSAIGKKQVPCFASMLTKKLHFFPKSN
* marks the source's active call; other numbers are inactive results; i = inactive; u = inconclusive; x = no result shown; + = active, no number. Rows were chosen to be rich in hits. Some 1.4% of all compounds tested hit in one or more screens of this group.

SMILES	Myeloid diff MLP	Vif imaging	T cell modulator	Casp6 inh
CC(C)N1CCc2c(sc(NC(=S)NC(=O)c3ccccc3)c2C#N)C1	+	-2	146	-132
COC(=O)[C@@H]1[C@@H](CO)[C@@H]2Cn3c(ccc(-c4ccncc4)c3=O)[C@@H]2N1Cc1cccc(F)c1	x	x	x	-2
CC=Cc1ccc2n(c1=O)C[C@H]1[C@H](CO)[C@@H](C(=O)NC3CCC3)N(Cc3ccncc3)[C@@H]21 (mixture of isomers)	x	x	x	0
Cc1cc(-c2csc(NC(=O)c3ccc(=O)[nH]c3)n2)c(C)n1Cc1ccco1	i	-4	148	18
O=C(O)c1ccccc1C(=O)Nc1ccc(Oc2ccc3ccccc3c2)cc1	+	45	235	-2
C#CCN1C(=O)S/C(=C/C=C/c2ccc(N(C)C)cc2)C1=O	i	87*	282	x
O=C1c2cccc3c([N+](=O)[O-])ccc(c23)C(=O)N1c1nccs1	u	67*	170	x
CCCn1c(N)c(C(=O)CN2CCN(S(=O)(=O)c3cccc(Cl)c3)CC2)c(=O)[nH]c1=O	i	-19	181	41*
CCN(CC)c1cc(C)c2cc(NC(=O)c3ccccc3OC)ccc2n1	+	-4	612	3
CCCN(C)C[C@H]1OCCCC[C@@H](C)Oc2ccc(NC(=O)NC(C)C)cc2C(=O)N([C@@H](C)CO)C[C@H]1C	x	x	x	0
N#Cc1c(SCC(=O)Nc2nncs2)sc2c(O)cc(=O)[nH]c12	i	-4	207	84*
C[C@H](CO)N1C[C@H](C)[C@H](CN(C)Cc2ccc(C(=O)O)cc2)OCCCC[C@H](C)Oc2ccc(NC(=O)Nc3ccc(C(F)(F)F)cc3)cc2C1=O	x	x	x	1
O=C(CCS(=O)(=O)c1ccc(Br)cc1)NCCC1=CCCCC1	i	17	502	66*
O=C(O)CCCN1C(=O)/C(=C\c2ccco2)SC1=S	i	0	x	32
COc1cccc(C(=O)N2C[C@@H]3[C@H](c4ccccc42)[C@@H](CO)N3Cc2ccccc2Cl)c1	x	x	x	1
CCn1c2ccccc2c2cc(NC(=O)CSc3nnc(-c4cccc(C)c4)o3)ccc21	i	-6	154	x
CCOCCCn1c(=N)c(S(=O)(=O)c2ccc(C)cc2)cc2c(=O)n3cc(C)ccc3nc21	i	50*	590	1
C=CCc1cc(/C=C/c2nc(O)c([N+](=O)[O-])c(=O)[nH]2)cc(OC)c1O	i	4	485	39*
O=C(Nc1cccc(-c2nc3cccnc3s2)c1)c1ccco1	i	97*	288	3
COc1cc2c(O)c3c(c(-c4ccc5c(c4)OCO5)c2cc1OC)C(=O)OC3	u	19	650	x
C[C@H]1CN([C@@H](C)CO)C(=O)c2cc(-c3cccc(C#N)c3)cnc2O[C@@H]1CN(C)C(=O)c1cnccn1	x	x	x	3
CS(=O)(=O)c1sc2nc(-c3cccs3)cc(-c3ccccc3)c2c1N	+	-5	144	x
N/C(=N/OC(=O)c1ccccc1Cl)c1ncc([N+](=O)[O-])s1	+	2	581	4
O=C(CCCN1C(=O)c2cccnc2C1=O)Nc1ccc(Br)cc1	i	59*	753	-5
O=S(=O)(NCCN1CCOCC1)c1ccc2ccccc2c1	i	-4	183	-9
SMILES	Myeloid diff MLP	Vif imaging	T cell modulator	Casp6 inh
O=C(Cc1cccnc1)N1CC(=O)N2[C@H](CO)[C@@H](c3ccc(C#CC4CCCC4)cc3)[C@H]2C1	x	x	x	-1
O=C(NCc1cccc(C(F)(F)F)c1)c1cccc2c1C(=O)c1ccc(N3CCC(Cc4ccccc4)CC3)cc1S2(=O)=O	+	122*	358	x
Cc1ccc(NC(=O)C[n+]2ccn(C3=C([O-])c4ccccc4C3=O)c2)cc1	i	-4	164	1
CCCCn1nc2cc(C(=O)NCC34CC5CC(CC(C5)C3)C4)ccc2c1OCC	+	-6	160	0
Cc1cc(N2CCN(C)CC2)ccc1NC(=O)c1ccc(-c2ccc(Cl)cc2)o1	+	4	331	-31
COc1ccc(-n2nnnc2C(c2ccccc2OC(F)(F)F)N2CCN(C/C=C/c3ccccc3)CC2)cc1 (configuration not stated)	+	x	x	-2
COc1cccc(OCCNC(=O)c2ccc(C)cc2)c1	+	-13	74	-2
COc1cccc(C#Cc2ccc([C@H]3[C@H](CO)N4C(=O)CN(C(C)=O)C[C@@H]34)cc2)c1	x	x	x	1
Cc1ccc(S(=O)(=O)Nc2cccc3c2O[C@@H](CN(C)S(=O)(=O)c2ccc(Cl)cc2)[C@H](C)CN([C@@H](C)CO)C3=O)cc1	x	x	x	0
COc1ccc(CCNC(=S)NCCc2ccc(OC)c(OC)c2)cc1OC	i	-4	66*	-1
COc1cccc(NC(=O)CN(C)C(=O)c2c(C)nn(Cc3ccc(C)cc3)c2Cl)c1	i	-2	293	0
Cc1ccc2c(c1)NC(=O)C(CC(=O)NCCCN1CCCCC1)O2 (configuration not stated)	i	7	43	-12
Cc1ccc([N+](=O)[O-])cc1S(=O)(=O)Nc1ccc(C(=O)N(C)C)cc1	i	-16	472	-2
Cc1cn([C@H]2C[C@H](O)[C@@H](/C=C/C(=O)NCc3ccco3)O2)c(=O)[nH]c1=O	+	1	x	6
CCOC(=O)N(O)c1ccc(C=Cc2ccccc2)cc1	i	0	x	67*
C[C@H](CO)N1C[C@H](C)[C@@H](CN(C)Cc2ccc(Cl)c(Cl)c2)Oc2c(NC(=O)Cc3ccccc3)cccc2C1=O	+	-4	688	3
COc1cc(/C=C2/C(=O)NN(c3ccc(Cl)cc3)C2=O)cc(Br)c1O	i	1	219	81*
CN(C)c1ccc(-c2ccnc3c2CC(C)(C(=O)NCc2ccncc2)O3)cc1 (configuration not stated)	i	x	x	2
CCN1CCN(c2ncnc3c2cnn3-c2ccc(Cl)cc2)CC1	i	17	278	38*
CCN(CC)c1nc(C=Cc2ccc(N(C)C)cc2)c2nccnc2n1	+	x	x	-2
CC1=CN2C(=N)/C(=C/c3ccc([N+](=O)[O-])o3)C(=O)N=C2S1	u	3	931	37*
Nc1ccc2c(c1)Nc1ccccc1CC2	+	7	278	-3
Cc1ccc2c(CC(=O)NC3CCS(=O)(=O)C3)coc2c1C (configuration not stated)	i	-3	313	-5
CC(=O)N1c2ccccc2N(Cc2ccc(C)cc2C)C(=O)C1(C)C	+	-8	430	1
COc1ccc(Nc2nc3ccccc3s2)cc1	i	7	210	0
C/C(=N\NC(=O)CNC(=O)c1ccc(F)cc1)c1ccco1	i	73*	185	6
COc1ccc(OC)c(S(=O)(=O)N2CCCC(C(=O)NCc3ccccn3)C2)c1 (configuration not stated)	i	4	391	0
COc1ccc(-c2ccc(C3[C@H]4CNC[C@@H]3N4C(=O)Nc3ccc4c(c3)OCO4)cc2)cc1 (some centres not stated)	x	x	x	-2
O=C(C1CCC1)N1CC(=O)N2[C@H](CO)[C@@H](c3ccc(C#Cc4cccc(F)c4)cc3)[C@@H]2C1	x	x	x	1
Cc1sc(NC(=S)NC(=O)c2ccccc2)c(C#N)c1C	i	x	221	x
